Data on twelve compounds can be found in ChEMBL document CHEMBL1129606, “Synthesis and bioevaluation of delta 7-5-desaturase inhibitors, an enzyme late in the biosynthesis of the fungal sterol ergosterol” (J Med Chem, 1996).

The structures appear in SMILES notation.

The assay concerns the target Delta(7)-sterol 5(6)-desaturase. As to the kind of experiment: Inhibition of 5-Desaturase involved in ergosterol biosynthesis. Also noted: species or system Saccharomyces cerevisiae. Put shortly: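 Microsomal Δ7-sterol 5-desaturase from aerobically grown S. cerevisiae (37 °C, YPD). Cells bead-disrupted in 0.1 M Tris-HCl pH 7.4, 94500g pellet, desalted on Sephadex G-50. Incubated with Tween 20, FeCl3, NADPH and [5α,6α-3H]-7,22(E)-ergostadien-3β-ol with varied inhibitor, all else held constant. Alkali quench, EtOAc extraction, aqueous 3H2O scintillation-counted. IC50 from inverse velocity vs inhibitor concentration; mean of ≥2 experiments.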
The term IC50 denotes the concentration that inhibits the measured activity by half. Higher therefore signals lower potency. Consider `C[C@]12CC[C@H](O)C[C@]1(C=O)CC=C1CCC12` (some centres not stated), for which the IC50 came to 116 µM. The result for `C[C@]12CC[C@H](O)C[C@]1(C(=O)O)CC=C1CCC12` (some centres not stated) reads 111 µM; that for `C[C@]12CC[C@H](O)C[C@]1(O)[C@H](O)C=C1CCC12` (some centres not stated), 96 µM; that for `C[C@]12CC[C@H](O)C[C@@H]1[C@@H](O)C=C1CCC12` (some centres not stated), 47 µM. `C[C@]12CC[C@H](O)C[C@]1(S)CC=C1CCC12` (some centres not stated) registered an IC50 of 80 µM. The result for `C[C@]12CC[C@H](O)C[C@]1(/C=N/O)CC=C1CCC12` (some centres not stated) reads 136 µM. `C[C@]12CC[C@H](O)C[C@]1(O)[C@@H](O)C=C1CCC12` (some centres not stated) came in with an IC50 of 149 µM. The compound `C[C@]12CC[C@H](O)C[C@]1(O)CC=C1CCC12` (some centres not stated) showed an IC50 of 148 µM. The IC50 values of the last two compounds are within 1.5-fold of each other. The result for `C[C@]12CC[C@H](O)C[C@]1(CO)CC=C1CCC12` (some centres not stated) reads 112 µM. The value for `C[C@]12CC[C@H](O)C[C@]1(C#N)CC=C1CCC12` (some centres not stated) was 131 µM. The result for `C[C@]12CC[C@H](O)[C@H]3O[C@]31CC=C1CCC12` (some centres not stated) reads 66 µM; that for `C[C@]12CC[C@H](O)C[C@]1(C(N)=O)CC=C1CCC12` (some centres not stated), 114 µM.
